Measured values from different studies.
Lines come from different studies, so protocols differ.
Toll-like receptor 1/2: Toll-like receptor 1/2 (Homo sapiens, UniProt O60603+Q15399)
Chymotrypsinogen A: Chymotrypsinogen A (Bos taurus, UniProt P00766)

SMILES	target	test	conditions	measurement	result
CNc1ccc(C(=O)OC)cc1-n1cnc(-c2ccc(C(F)(F)F)cc2)c1	Toll-like receptor 1/2	reporter gene, agonist		EC50	> 100000 nM
OC[C@@H]1[C@@H](O)[C@H](O)[C@@H](O)[C@@H]2O[C@H]12	Beta-glucosidase (GBA2, Homo sapiens, UniProt Q9HCG7)	enzyme activity, inhibitor	pH 5.5, lysate	IC50	350 nM
O=C(CCn1cc(CCN2CCN(c3cc4c(cc3F)c(=O)c(C(=O)O)cn4C3CC3)CC2)nn1)Nc1ccc(S[C@@H]2O[C@H](CO)[C@H](O)[C@H](O)[C@H]2O)cc1	PA-I galactophilic lectin (lecA, Pseudomonas aeruginosa, UniProt Q05097)	ligand displacement, FP		Ki	3190 nM
CNc1nc(I)nc2c1ncn2[C@H]1C[C@H](OP(=O)(O)O)[C@]2(COP(=O)(O)O)C[C@H]12	P2Y purinoceptor 1 (Rattus norvegicus, UniProt P49651)	calcium signal, antagonist		Kb	5.4 nM
Cc1cc2nc3c(=O)[nH]c(=O)nc-3n(C[C@H](O)[C@H](O)[C@H](O)COP(=O)(O)OP(=O)(O)OC[C@H]3O[C@@H](n4cnc5c(N)ncnc54)[C@H](O)[C@@H]3O)c2cc1C	Pumilio homolog 2 (Homo sapiens, UniProt Q8TB72)	binding	lysate	Kd	15 nM
Cc1cnc(-c2ccc(-c3ccc(NC(=O)Nc4c(F)cc(F)cc4F)cc3F)c3c2C(=O)NC3)[nH]1	Tyrosine-protein kinase Fer (FER, Homo sapiens, UniProt P16591)	binding, competition with immobilised ligand		Kd	14 nM
CNc1ccc([N+](=O)[O-])cc1-n1cnc(-c2cc(F)c(F)cc2F)c1	Toll-like receptor 1/2	reporter gene, agonist		EC50	> 100000 nM
CCOCc1nc(O)c(-c2nnc(Cc3ccc(Cl)cn3)o2)c(O)c1-c1c(OC)cccc1OC	Apelin receptor (Aplnr, Mus musculus, UniProt Q9WV08)	cAMP, agonist		EC50	0.03 nM
CCCCc1ccc(-c2cn(-c3cc([N+](=O)[O-])ccc3NC)cn2)cc1	Toll-like receptor 1/2	reporter gene, agonist		EC50	230 nM
CCCC[C@H](NC(=O)[C@H](CCC(N)=O)NC(=O)[C@H](CO)NC(=O)[C@H](Cc1ccccc1)NC(=O)CCCCCNC(=O)c1ccc(I)cc1)C(=O)N[C@@H](CCCBr)B(O)O	Chymotrypsinogen A	enzyme activity, inhibitor, fluorescence		Ki	653 nM
CC[C@H](C)[C@H](NC(=O)[C@H](Cc1ccccc1)NC(=O)[C@H](CCC(=O)O)NC(=O)[C@H](CCCCN)NC(=O)[C@H](C)NC(=O)[C@H](C)NC(=O)[C@H](CCC(N)=O)NC(=O)CNC(=O)[C@H](CCC(=O)O)NC(=O)[C@H](CC(C)C)NC(=O)[C@H](Cc1ccc(O)cc1)NC(=O)[C@H](CO)NC(=O)[C@H](CO)NC(=O)[C@@H](NC(=O)[C@H](CC(=O)O)NC(=O)[C@H](CO)NC(=O)[C@@H](NC(=O)[C@H](Cc1ccccc1)NC(=O)[C@@H](NC(=O)CNC(=O)[C@H](CCC(=O)O)NC(=O)[C@H](C)NC(=O)[C@@H](N)Cc1c[nH]cn1)[C@@H](C)O)[C@@H](C)O)C(C)C)C(=O)N[C@@H](C)C(=O)N[C@@H](Cc1c[nH]c2ccccc12)C(=O)N[C@@H](CC(C)C)C(=O)N[C@H](C(=O)N[C@@H](CCCCN)C(=O)NCC(=O)N[C@@H](CCCN=C(N)N)C(=O)NCC(=O)O)C(C)C	Gastric inhibitory polypeptide receptor (Mus musculus, UniProt Q0P543)	reporter gene, agonist, luciferase		EC50	> 1000 nM
CNc1ccc([N+](=O)[O-])cc1-n1cnc(-c2ccc(C(C)(C)C)cc2)c1	Toll-like receptor 1/2	reporter gene, agonist		EC50	150 nM
CCCC[C@H](NC(=O)[C@H](CCC(N)=O)NC(=O)[C@H](CO)NC(=O)CCCCCN)C(=O)N[C@@H](CCCBr)B(O)O	Chymotrypsinogen A	enzyme activity, inhibitor, fluorescence		Ki	251 nM
